Key:
[1] = target: T1, Peroxisome proliferator-activated receptor alpha (Homo sapiens, UniProt Q07869); test: Activity against PPAR alpha in human by FRET assay
T1 sequence (Q07869 whole entry): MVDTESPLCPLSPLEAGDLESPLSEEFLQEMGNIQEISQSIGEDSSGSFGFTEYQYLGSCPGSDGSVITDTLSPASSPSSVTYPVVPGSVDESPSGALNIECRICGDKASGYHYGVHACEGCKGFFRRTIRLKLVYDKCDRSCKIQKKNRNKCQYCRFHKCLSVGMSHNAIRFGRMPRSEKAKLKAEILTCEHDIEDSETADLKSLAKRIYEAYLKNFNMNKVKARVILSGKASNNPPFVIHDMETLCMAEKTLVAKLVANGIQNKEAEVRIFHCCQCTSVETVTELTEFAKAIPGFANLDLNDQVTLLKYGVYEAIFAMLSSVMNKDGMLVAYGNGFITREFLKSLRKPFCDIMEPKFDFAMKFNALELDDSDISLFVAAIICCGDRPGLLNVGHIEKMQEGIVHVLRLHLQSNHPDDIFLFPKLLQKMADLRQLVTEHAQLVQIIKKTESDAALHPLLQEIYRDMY
In short: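 Human PPAR-α ligand-binding domain (GST-tagged), incubated with compound, europium-labelled anti-GST antibody, biotinylated CREB-binding protein co-activator and streptavidin-APC. Time-resolved FRET read with excitation at 340 nm and emission at 615 and 640 nm. EC50 taken as the mean of at least three experiments.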

[2] = target: T2, Peroxisome proliferator-activated receptor gamma (Homo sapiens, UniProt P37231); test: Activity against PPAR gamma in human by FRET assay
T2 sequence (P37231 whole entry): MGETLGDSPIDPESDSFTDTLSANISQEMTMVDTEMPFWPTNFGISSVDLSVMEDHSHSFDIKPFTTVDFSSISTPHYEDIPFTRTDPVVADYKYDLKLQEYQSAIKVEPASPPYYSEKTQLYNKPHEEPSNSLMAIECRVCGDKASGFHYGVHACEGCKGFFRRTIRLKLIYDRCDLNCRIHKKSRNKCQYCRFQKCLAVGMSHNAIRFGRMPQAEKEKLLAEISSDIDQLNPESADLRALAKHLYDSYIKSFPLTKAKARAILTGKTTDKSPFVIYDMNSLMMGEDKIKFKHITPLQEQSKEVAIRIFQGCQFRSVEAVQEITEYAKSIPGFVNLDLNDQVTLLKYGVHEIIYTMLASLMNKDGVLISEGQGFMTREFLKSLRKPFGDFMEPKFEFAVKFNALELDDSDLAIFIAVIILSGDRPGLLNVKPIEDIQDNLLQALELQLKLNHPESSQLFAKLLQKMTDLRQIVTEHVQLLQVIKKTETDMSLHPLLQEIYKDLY

Mus musculus [3] = test: Decrease in blood glucose level in male db/db mice administered at 10 mg/kg, po; format: functional; set-up: scale not given: the % may be the effect or the level left
In short: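 Given by oral gavage once daily for 14 days in 0.5% methylcellulose vehicle, with vehicle-dosed controls. After the last dose the mice were euthanized and blood was collected for glucose measurement. The decrease is expressed relative to vehicle.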

[4] = AUC in male hApoA1 transgenic mice administered at 3 mg/kg, po; format: ADME, organism-based; set-up: dose 3 mg/kg, route oral; conditions: mouse, plasma
Mus musculus [5] = test: Increase in serum HDL in male hApoA1 mice administered at 30 mg/kg, po; format: functional
In short: (§1)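 Male hApoA1 transgenic mice, n = 16 per group, had ad lib water and chow. They were dosed by oral gavage once daily for eight days in 0.5% methylcellulose vehicle, with vehicle controls. Serum lipid changes are compared with vehicle.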

[6] = AUC in male db/db mice administered at 3 mg/kg, po; format: ADME, organism-based; set-up: dose 3 mg/kg, route oral; conditions: mouse, plasma
[7] = Cmax in male db/db mice administered at 3 mg/kg, po; format: ADME, organism-based; set-up: dose 3 mg/kg, route oral; conditions: mouse, in vivo
[8] = Cmax in male hApoA1 transgenic mice administered at 3 mg/kg, po; format: ADME, organism-based; set-up: dose 3 mg/kg, route oral; conditions: mouse, in vivo
Mus musculus [9] = test: Decrease in serum triglyceride level in male hApoA1 mice administered at 10 mg/kg; format: functional; set-up: scale not given: the % may be the effect or the level left; in short: as §1
Mus musculus [10] = test: Increase in serum HDL in male hApoA1 mice administered at 10 mg/kg, po; format: functional; in short: as §1
Mus musculus [11] = test: Decrease in serum triglyceride level in male hApoA1 mice administered at 30 mg/kg; format: functional; set-up: scale not given: the % may be the effect or the level left; in short: as §1

Compound	EC50 [1] [nM]	EC50 [2] [nM]	further results
Cc1oc(-c2ccccc2)nc1CCOc1ccc2c(c1)CCC2C(CC(F)(F)F)C(=O)O (stereo not drawn)	5790	177	
CC[C@H](C(=O)O)[C@@H]1CCc2cc(OCCc3nc(-c4ccc(C)cc4)oc3C)ccc21	78	30	Activity (Mus musculus [3]): 45%; AUC [4]: 8060 ng·h/mL; Activity (Mus musculus [5]): 30%; AUC [6]: 11600 ng·h/mL; Cmax [7]: 2980 ng/mL; Cmax [8]: 2550 ng/mL; Activity (Mus musculus [9]): 45%; Activity (Mus musculus [10]): 15%; Activity (Mus musculus [11]): 60%
Cc1oc(-c2ccccc2)nc1CCOc1ccc2c(c1)CCC2C(C(=O)O)C(=O)O (stereo not drawn)	> 10000	1860	
CCC(C(=O)O)C1CCc2cc(OCCn3nc(-c4ccccc4)cc3C)ccc21 (stereo not drawn)	232	196	
CCC(C(=O)O)C1CCc2cc(OCCc3noc(-c4ccccc4)n3)ccc21 (stereo not drawn)	1040	> 10000	
COC(C(=O)O)C1CCc2cc(OCCc3nc(-c4ccccc4)oc3C)ccc21 (stereo not drawn)	670	45	
CCC(C(=O)O)C1CCc2cc(OCCc3c(-c4ccccc4)noc3C)ccc21 (stereo not drawn)	> 10000	> 10000	
Cc1oc(-c2ccccc2)nc1CCOc1ccc2c(c1)CCC2C(C(=O)O)c1ccccc1 (stereo not drawn)	7260	9560	
CCOC(=O)C(C(=O)O)C1CCc2cc(OCCc3nc(-c4ccccc4)oc3C)ccc21 (stereo not drawn)	308	68	
Cc1oc(-c2ccccc2)nc1CCOc1ccc2c(c1)CCC2C(C(=O)O)C1CC1 (stereo not drawn)	795	160	
Cc1oc(-c2ccccc2)nc1CCOc1ccc2c(c1)CCC2C(CCCc1ccccc1)C(=O)O (stereo not drawn)	> 10000	3180	
CCC(C(=O)O)C1CCc2cc(OCCc3nc(-c4ccccc4)oc3C)ccc21 (stereo not drawn)	141	42	
CCC(C(=O)O)C1CCc2cc(OCCc3nc(-c4ccc(F)cc4)oc3C)ccc21 (stereo in doubt)	37	154	

More lines, main results first:

EC50 [1] [nM]	EC50 [2] [nM]	Compound	further results
> 10000	> 10000	CCC(C(=O)O)C1CCc2cc(OCCc3c(C)noc3C)ccc21 (stereo not drawn)	
3890	52	CCCC(C(=O)O)C1CCc2cc(OCCc3nc(-c4ccccc4)oc3C)ccc21 (stereo not drawn)	
6000	5640	Cc1oc(-c2ccccc2)nc1CCOc1ccc2c(c1)CCC2C(C)(C)C(=O)O (stereo not drawn)	
> 10000	> 10000	CCC(C(=O)O)C1CCc2cc(OCCn3ncc4ccccc4c3=O)ccc21 (stereo not drawn)	
979	85	CCC(C(=O)O)C1CCc2cc(OCCc3nc(-c4ccccc4)sc3C)ccc21 (stereo not drawn)	
500	12	CCOC(C(=O)O)C1CCc2cc(OCCc3nc(-c4ccccc4)oc3C)ccc21 (stereo not drawn)	
29	131	CCC(C(=O)O)C1CCc2cc(OCCc3nc(-c4ccc(Cl)c(Cl)c4)oc3C)ccc21 (stereo in doubt)	
137	59	CCC(C(=O)O)C1CCc2cc(OCCc3nc(-c4ccc(F)cc4)oc3C)ccc21 (stereo in doubt; 54)	
91	94	CCC(C(=O)O)C1CCc2cc(OCCc3nc(-c4ccc(Cl)c(Cl)c4)oc3C)ccc21 (stereo in doubt; 66)	
